Assay results taken from publication PMC8359128 (ACS Omega, 2021).

Columns and labels:
[1] = target: T1, human CB2 receptor (Homo sapiens, UniProt P34972); experiment: Competitive radioligand; type: binding; conditions: for inhibition at 10 µM: read-out: % displacement at 10 μM CB2
[2] = target: T2, human CB1 receptor (Homo sapiens, UniProt P21554); experiment: Competitive radioligand; type: binding; conditions: for inhibition at 10 µM: read-out: % displacement at 10 μM CB1
[3] = target: T2, human CB1 receptor; experiment: [35S]-GTPγS functional assay, CB1; type: biochemical; conditions: for functional behavior at CB1: GTPγS
Procedure, shortened: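 Membranes (20 µg) from HEK293 cells stably expressing human CB1, incubated with 0.5 nM [35S]-GTPγS, 30 µM GDP and test compound in 50 mM Tris-HCl, 150 mM NaCl, 9 mM MgCl2, 0.2 mM EGTA, 1.4 mg/mL BSA, pH 7.4. Incubation 2 h, 37 °C, gentle shaking. […] Filtration, scintillation counting. Duplicates; EC50 by nonlinear regression.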

[4] = target: T1, human CB2 receptor; experiment: [35S]-GTPγS functional assay, CB2; type: biochemical; conditions: for functional behavior at CB2: GTPγS
[5] = (−)-trans vs (+)-trans isomer; cited from earlier work
[6] = IC50 CB2 displacement (bound given in text)
[7] = IC50 ± SEM CB2, competitive radioligand binding, triplicate

T2 sequence (P21554 whole entry): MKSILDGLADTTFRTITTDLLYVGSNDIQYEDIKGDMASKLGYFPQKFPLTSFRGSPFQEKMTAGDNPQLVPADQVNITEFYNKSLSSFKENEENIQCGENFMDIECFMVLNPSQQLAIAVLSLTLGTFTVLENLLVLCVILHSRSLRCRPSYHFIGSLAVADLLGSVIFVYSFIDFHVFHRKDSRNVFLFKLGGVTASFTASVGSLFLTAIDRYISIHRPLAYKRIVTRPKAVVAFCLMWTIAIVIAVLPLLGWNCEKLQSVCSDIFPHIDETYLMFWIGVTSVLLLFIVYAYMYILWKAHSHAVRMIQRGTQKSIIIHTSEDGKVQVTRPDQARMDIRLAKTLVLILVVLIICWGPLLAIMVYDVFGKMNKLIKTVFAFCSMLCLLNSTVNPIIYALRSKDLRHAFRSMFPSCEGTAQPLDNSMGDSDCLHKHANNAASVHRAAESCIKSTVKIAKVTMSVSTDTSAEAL
T1 sequence (P34972 whole entry): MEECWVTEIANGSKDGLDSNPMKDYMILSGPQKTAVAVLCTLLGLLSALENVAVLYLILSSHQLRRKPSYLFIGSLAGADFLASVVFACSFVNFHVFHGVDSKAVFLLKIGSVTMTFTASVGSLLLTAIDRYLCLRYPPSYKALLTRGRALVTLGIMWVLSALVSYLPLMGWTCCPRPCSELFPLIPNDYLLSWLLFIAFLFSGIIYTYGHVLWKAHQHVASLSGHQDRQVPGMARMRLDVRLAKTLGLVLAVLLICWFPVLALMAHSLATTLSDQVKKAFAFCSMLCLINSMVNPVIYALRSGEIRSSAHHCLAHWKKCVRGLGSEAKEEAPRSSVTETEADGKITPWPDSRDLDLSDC

**Q.** With C[C@H]1CC[C@H]2[C@H](C1)c1c(O)cc(-c3ccccc3)cc1OC2(C)C [11A, (6aS,9S,10aS)-6,6,9-Trimethyl-3-phenyl-6a,7,8,9,10,10a-hexahydro-6H-benzo[c]chromen-1-ol] as the compound, how does the Ki [1] read?
**A.** The Ki was 1570 ± 836 nM.

**Q.** And the IC50 [1, 6]?
**A.** Its IC50 is ≤ 3200 nM.

**Q.** And the IC50 [1, 7]?
**A.** The IC50 was 3150 ± 1670 nM.

**Q.** And the inhibition at 10 µM [1]?
**A.** Its inhibition at 10 µM is 57.3%.

**Q.** What about the inhibition at 10 µM [2] of the same compound?
**A.** The inhibition at 10 µM was 34.3%.

**Q.** With C[C@H]1CC[C@H]2[C@H](C1)c1c(O)cc(-c3ccc4c(c3)OCO4)cc1OC2(C)C [11B, (6aS,9S,10aS)-3-(Benzo[d][1,3]dioxol-5-yl)-6,6,9-trimethyl-6a,7,8,9,10,10a-hexahydro-6H-benzo[c]chromen-1-ol] as the compound, how does the Ki [1] read?
**A.** The Ki was 117 ± 11.7 nM.

**Q.** What about the IC50 [1, 6] of the same compound?
**A.** The IC50 was ≤ 3200 nM.

**Q.** And the inhibition at 10 µM [1]?
**A.** Its inhibition at 10 µM is 67%.

**Q.** And the inhibition at 10 µM [2]?
**A.** Its inhibition at 10 µM is 30.8%.

**Q.** Which inhibition at 10 µM [1] does the source give for C[C@H]1CC[C@H]2[C@H](C1)c1c(O)cc(-c3ccc(C#N)cc3)cc1OC2(C)C [11C, 4-((6aS,9S,10aS)-1-Hydroxy-6,6,9-trimethyl-6a,7,8,9,10,10a-hexahydro-6H-benzo[c]chromen-3-yl)benzonitrile] here?
**A.** Its inhibition at 10 µM is 22.1%.

**Q.** What about the inhibition at 10 µM [2] of the same compound?
**A.** The inhibition at 10 µM was -7.02%.

**Q.** Which results are given for C[C@H]1CC[C@H]2[C@H](C1)c1c(O)cc(-c3ccoc3)cc1OC2(C)C [11D, (6aS,9S,10aS)-3-(Furan-3-yl)-6,6,9-trimethyl-6a,7,8,9,10,10a-hexahydro-6H-benzo[c]chromen-1-ol]?
**A.** inhibition at 10 µM [1]: 44.4%; inhibition at 10 µM [2]: 34%

**Q.** Which Ki [1] does the source give for CCCCCC/C=C/c1cc(O)c2c(c1)OC(C)(C)[C@H]1CC[C@H](C)C[C@H]21 [11E, (6aS,9S,10aS)-6,6,9-Trimethyl-3-((E)-oct-1-en-1-yl)-6a,7,8,9,10,10a-hexahydro-6H-benzo[c]chromen-1-ol] here?
**A.** The Ki was 573 ± 106 nM.

**Q.** What about the IC50 [1, 6] of the same compound?
**A.** The IC50 was ≤ 3200 nM.

**Q.** What about the IC50 [1, 7] of the same compound?
**A.** Its IC50 is 1150 ± 212 nM.

**Q.** What about the inhibition at 10 µM [1] of the same compound?
**A.** Its inhibition at 10 µM is 50.4%.

**Q.** What about the EC50 [3] of the same compound?
**A.** The EC50 was 239 ± 68 nM.

**Q.** And the “functional behavior at CB1” value [3]?
**A.** The value was “agonist”.

**Q.** What about the IC50 [2] of the same compound?
**A.** The IC50 was 684 ± 326 nM.

**Q.** And the Ki [2]?
**A.** Its Ki is 342 ± 95.8 nM.

**Q.** And the inhibition at 10 µM [2]?
**A.** The inhibition at 10 µM was 66.8%.

**Q.** What does the source list for C[C@H]1CC[C@H]2[C@H](C1)c1c(O)cc(/C=C/c3ccc(C(F)(F)F)cc3)cc1OC2(C)C [11F, (6aS,9S,10aS)-6,6,9-Trimethyl-3-((E)-4-(trifluoromethyl)styryl)-6a,7,8,9,10,10a-hexahydro-6H-benzo[c]chromen-1-ol]?
**A.** inhibition at 10 µM [1]: 23.9%; inhibition at 10 µM [2]: 43.2%

**Q.** With C[C@H]1CC[C@H]2[C@H](C1)c1c(O)cc(/C=C/c3ccc(Cl)cc3)cc1OC2(C)C [11G, (6aS,9S,10aS)-3-((E)-4-Chlorostyryl)-6,6,9-trimethyl-6a,7,8,9,10,10a-hexahydro-6H-benzo[c]chromen-1-ol] as the compound, how does the inhibition at 10 µM [1] read?
**A.** The inhibition at 10 µM was 8.7%.

**Q.** What about the inhibition at 10 µM [2] of the same compound?
**A.** Its inhibition at 10 µM is 7.54%.

**Q.** Which EC50 ([4]; EC50 GTPγS CB2, duplicate) does the source give for C[C@H]1CC[C@H]2[C@H](C1)c1c(O)cc(-c3cccc4c3oc3ccccc34)cc1OC2(C)C [11H, (6aS,9S,10aS)-3-(Dibenzo[b,d]furan-4-yl)-6,6,9-trimethyl-6a,7,8,9,10,10a-hexahydro-6H-benzo[c]chromen-1-ol] here?
**A.** The EC50 was 5730 ± 3290 nM.

**Q.** And the “functional behavior at CB2” value [4]?
**A.** Its value is “agonists”.

**Q.** What about the Ki [1] of the same compound?
**A.** Its Ki is 63.7 ± 8.19 nM.

**Q.** And the IC50 [1, 6]?
**A.** The IC50 was ≤ 3200 nM.

**Q.** What about the IC50 [1, 7] of the same compound?
**A.** The IC50 was 127 ± 16.4 nM.

**Q.** And the inhibition at 10 µM [1]?
**A.** The inhibition at 10 µM was 76.2%.

**Q.** What about the inhibition at 10 µM [2] of the same compound?
**A.** Its inhibition at 10 µM is 29.4%.

**Q.** For C[C@H]1CC[C@H]2[C@H](C1)c1c(O)cc(-c3ccc(Oc4ccccc4)cc3)cc1OC2(C)C [11I, (6aS,9S,10aS)-6,6,9-Trimethyl-3-(4-phenoxyphenyl)-6a,7,8,9,10,10a-hexahydro-6H-benzo[c]chromen-1-ol], which inhibition at 10 µM [1] is on record?
**A.** The inhibition at 10 µM was 16.3%.

**Q.** What about the inhibition at 10 µM [2] of the same compound?
**A.** The inhibition at 10 µM was 34.4%.

**Q.** With C[C@H]1CC[C@H]2[C@H](C1)c1c(O)cc(-c3csc4ccccc34)cc1OC2(C)C [11J, (6aS,9S,10aS)-3-(Benzo[b]thiophen-3-yl)-6,6,9-trimethyl-6a,7,8,9,10,10a-hexahydro-6H-benzo[c]chromen-1-ol] as the compound, how does the “functional behavior at CB2” value [4] read?
**A.** The value was “agonists”.

**Q.** And the Ki [1]?
**A.** Its Ki is 40.2 ± 2.91 nM.

**Q.** And the IC50 [1, 6]?
**A.** Its IC50 is ≤ 3200 nM.

**Q.** What about the IC50 [1, 7] of the same compound?
**A.** The IC50 was 80.4 ± 5.82 nM.

**Q.** What about the inhibition at 10 µM [1] of the same compound?
**A.** Its inhibition at 10 µM is 70.4%.

**Q.** And the EC50 [3]?
**A.** Its EC50 is 1470 ± 708 nM.

**Q.** And the “functional behavior at CB1” value [3]?
**A.** The value was “agonists”.

**Q.** And the IC50 [2]?
**A.** The IC50 was > 2000 nM.

**Q.** What about the Ki [2] of the same compound?
**A.** Its Ki is > 1000 nM.

**Q.** What about the inhibition at 10 µM [2] of the same compound?
**A.** Its inhibition at 10 µM is 56.4%.

**Q.** Which inhibition at 10 µM [1] does the source give for C[C@H]1CC[C@H]2[C@H](C1)c1c(O)cc(-c3cc(C(F)(F)F)cc(C(F)(F)F)c3)cc1OC2(C)C [11K, (6aS,9S,10aS)-3-(3,5-Bis(trifluoromethyl)phenyl)-6,6,9-trimethyl-6a,7,8,9,10,10a-hexahydro-6H-benzo[c]chromen-1-ol] here?
**A.** The inhibition at 10 µM was 11.2%.

**Q.** And the inhibition at 10 µM [2]?
**A.** The inhibition at 10 µM was -26.7%.

**Q.** For CCCCCc1cc(O)c2c(c1)OC(C)(C)[C@@H]1CCC(C)=C[C@@H]21 [dronabinol], which “potency relative to the (+)-trans-isomer of Δ9-THC” value [5] is on record?
**A.** Its value is 6–100 times.
